Test results published in PMC7935409 (Investigative radiology, 2020).

System: Male Wistar rats
Assay: DEN model of hepatic fibrosis and inflammation, body weight and liver histology
Format: in vivo, rat
Conditions: for collagen proportional area (CPA), Sirius Red: weekly 100 mg/kg i.p.
In short: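 Male Wistar rats (190–220 g at start) got weekly i.p. DEN 100 mg/kg in PBS for 4 weeks, or PBS only as controls, and were sampled 1 or 7 days after the last dose. Formalin-fixed, paraffin-embedded 5 μm liver sections were stained with H&E, Sirius Red, and fibrin antibody (1:25). A pathologist scored modified Ishak HAI; CPA was the % Sirius Red area. Values are mean ± standard error, compared by t-test.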

## CCN(CC)N=O [DEN, diethylnitrosamine]
1 day post DEN
  HAI score for inflammation (0 – 4): 3.54 ± 0.14
  fibrin immunostaining, area stained: 3.56 ± 1.35
  fibrosis Ishak score (0 – 6): 3.62 ± 0.31
  collagen proportional area (CPA), Sirius Red: 3.14 ± 1.27%
7 days post DEN
  HAI score for inflammation (0 – 4): 1.61 ± 0.16
  fibrin immunostaining, area stained: 1.02 ± 0.58
  fibrosis Ishak score (0 – 6): 3.82 ± 0.25
  collagen proportional area (CPA), Sirius Red: 3.30 ± 0.65%
